Most compounds without a hit are left out; they make up all but 2.5% or so of the library.
NS3 helicase inh = inhibitors of HCV NS3 helicase, primary screen, biochemical, Cy5 molecular beacon fluorescence. NS3 helicase DNA unwinding. inhibition, % at 10.9 µM. Hepatitis C virus NS3 helicase. AID 1800, 2009. actives 0.56% (n = 290,000);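 active = inhibition above the mean of all tested compounds plus 3 SD, set per campaign, cut at about 35% in these data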;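 also: 0% = DMSO wells and 100% = thioflavine S control wells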
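System: Hepatitis C virus NS3 helicase domain fragment enzyme | Reagent: Annealed dual-labelled DNA beacon duplex, ATP-started | Compound dosing: 10.9 µM single point, 0.8% DMSO | Incubation: 1 h reaction at 25 °C, ATP-initiated | Technique: Cy5 fluorescence | Evaluation: Percent inhibition from t60/t0 fluorescence ratio | Benchmarks: Low DMSO, high thioflavine S at 110 µM | Replication: Singlicate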
DNMT1 block = human DNMT1 methyltransferase inhibitors, primary screen, biochemical, molecular beacon, fluorescence, HinP1I cleavage, uHTS. DNA (cytosine-5)-methyltransferase 1 (Homo sapiens), P26358. inhibition (reported as % activation of signal), % at 10 µM. actives 0.83% (n = 360,000). AID 588458, 2011; in the data active = inhibition above about 50%
MBD2 DNA inh = inhibitors of MBD2 binding to methylated DNA, primary screen, biochemical, TR-FRET, DNA-binding domain, human; AID 686964, 2013; Methyl-CpG-binding domain protein 2 (Homo sapiens), Q9UBB5; inhibition, % at 4.4 µM; MBD2 binding to methylated oligonucleotide; actives 0.31% (n = 370,000); in the data active = inhibition above about 13%
Target sequence (Q9UBB5 whole entry, looked up, the tested form may be a part): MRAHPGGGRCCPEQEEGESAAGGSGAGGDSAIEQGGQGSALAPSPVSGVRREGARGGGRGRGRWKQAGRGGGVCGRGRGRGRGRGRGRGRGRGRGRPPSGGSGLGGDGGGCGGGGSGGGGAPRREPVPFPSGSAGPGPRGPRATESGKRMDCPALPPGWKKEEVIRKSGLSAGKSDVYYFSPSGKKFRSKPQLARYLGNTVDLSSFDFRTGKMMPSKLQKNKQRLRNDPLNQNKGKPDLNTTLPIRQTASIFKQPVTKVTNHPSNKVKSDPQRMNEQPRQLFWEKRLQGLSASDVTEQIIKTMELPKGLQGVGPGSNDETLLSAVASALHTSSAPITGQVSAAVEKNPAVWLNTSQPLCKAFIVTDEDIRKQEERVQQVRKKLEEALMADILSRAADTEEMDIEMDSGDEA
SUMO1 PPI mod = modulators of SUMO1 protein-protein interactions, primary screen, biochemical, uHTS. Small ubiquitin-related modifier 1 (Homo sapiens), P63165. SUMO1 binding to a labelled peptide, TR-FRET, 1 h. inhibition, % at 20 µM. actives 0.33% (n = 360,000). AID 602429, 2012; in the data active = inhibition above about 37%
Target sequence (P63165 whole entry, looked up): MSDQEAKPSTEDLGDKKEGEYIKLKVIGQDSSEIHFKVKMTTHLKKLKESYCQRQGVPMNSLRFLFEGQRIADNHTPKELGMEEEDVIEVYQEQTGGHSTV
UHRF1 MBD2 ctr = UHRF1 methylated DNA binding inhibitors, primary screen, counter-screen for MBD2 inhibitor project, biochemical, TR-FRET, human UHRF1, single concentration. E3 ubiquitin-protein ligase UHRF1 (Homo sapiens), Q96T88. UHRF1 binding to methylated oligo. inhibition, % at 4.4 µM. actives 0.75% (n = 370,000);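 also: UHRF1 SRA domain binding a hemimethylated CpG hairpin DNA probe; 0% = median of test compound wells and 100% = reference inhibitor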
Pemphigus Ab inh = inhibitors of pemphigus antibody binding to DSG3, primary screen, biochemical, bead-based, flow cytometry, scFv-GFP. DSG3-coupled beads, scFv-anti-DSG3-GFP binding; active compounds read low. binding (percent of control), % at 10 µM. actives 0.48% (n = 310,000). AID 588358, 2011;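 active = binding more than 3 SD below its plate's average and above zero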;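 also: hits lower antibody fragment binding to DSG3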
DNMT1 interf DR = spectral interference with molecular beacon fluorescence, dose response, artefact control for DNMT1 inhibitor project, biochemical, fluorescent molecular beacon; 200 tested, under 10 active; shares compounds with DNMT1 block; spectral interference counter-screen; IC50, µM; call rule not given here
DNMT1 confirm = DNMT1 methyltransferase inhibitor retest, confirmation, biochemical, molecular beacon, fluorescence, single concentration; AID 602385, 2012; DNMT1 molecular beacon HinP1I cleavage; actives 8% (n = 2,300); inhibition, % at 10 µM; shares compounds with DNMT1 block;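 active = average inhibition of at least 30% in the single-concentration confirmation test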
Beacon interf = beacon fluorescence artifact counter-screen | shares compounds with DNMT1 block | DNMT1 molecular beacon spectral interference counterscreen, fluorescence 485/520 | activation (fluorescence interference), % at 10 µM | actives 1% (n = 2,300) | AID 602387;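 active = activation of at least 30% at 10 µM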;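 also: DNMT1 catalytic domain with a HinP1I cleavage step and a FAM/dabcyl DNA beacon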
UHRF1 DNA bind = UHRF1 methylated DNA binding inhibitors, counter-screen for MBD2 inhibitor project, biochemical, TR-FRET, human UHRF1 | shares compounds with MBD2 DNA inh | UHRF1 binding to methylated oligonucleotide | inhibition, % at 4.4 µM | actives 25% (n = 1,000) | AID 720530, 2013;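 also: UHRF1 SRA domain binding a labeled hemimethylated CpG hairpin DNA; 0% = vehicle only and 100% = reference inhibitor with vehicle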
MBD2 DBD conf = inhibitors of MBD2 binding to methylated DNA, confirmation, biochemical, TR-FRET, DNA-binding domain, human; shares compounds with MBD2 DNA inh; TR-FRET MBD2-DBD binding to methylated oligonucleotide; inhibition, % at 4.4 µM; actives 26% (n = 1,000); AID 720531, 2013; in the data active = inhibition above about 14%
Active calls of the source: *; x = no result given; ! = a repeat was not active. Rule as the data show it, unless noted: active = inhibition above about 21%; inactive = the rest.

SMILES	NS3 helicase inh	DNMT1 block	MBD2 DNA inh	SUMO1 PPI mod	UHRF1 MBD2 ctr	Pemphigus Ab inh	DNMT1 confirm	Beacon interf	UHRF1 DNA bind	MBD2 DBD conf	others
C[C@]12CCC3C(CC[C@H]4C[C@H](O)CC[C@]34C)C1CC(=O)[C@@H]2O (stereo partly specified)	x	3.7	6.0	0.7	-0.3	95.2	x	x	x	x
O=C1c2ccccc2-c2cccc3cccc1c23	x	54.3*	6.2	-14.7	12.5	x	34.6*	1.6	x	x	DNMT1 interf DR=>99
C#C[C@]1(O)CCC2C3CCC4=C/C(=N/OCC(=O)NC(C)C(=O)NC(CCSC)C(=O)O)CC[C@]4(C)C3CC[C@@]21C (stereo partly specified)	14.9	-1.3	44.4*	5.0	4.6	96.0	x	x	4.1	3.1
O=C(CF)NC(NC(=S)Nc1cccc([N+](=O)[O-])c1)C(Cl)(Cl)Cl (stereo unspecified)	-1.6	-0.7	-6.8	-15.1	-3.4	93.4	x	x	x	x
CCCCn1c(N)c(C(=O)NCCN2CCOCC2)c2nc3ccccc3nc21	0.0	25.1	-6.9	33.9	-4.6	102.3	x	x	x	x
C[C@H](NC(=O)OCc1ccccc1)[P+](=O)O	x	x	14.4*	x	-2.9	x	x	x	6.7	1.2
CN1/C(=C\C=C2C(=O)NC(=S)NC2=O)C(C)(C)c2ccccc21	6.0	80.8*	-31.1	-35.2	-51.6	134.2	55.1*	51.2*	x	x
C=C1C(=O)OC2CC3(C)OC3CCC(C)=CC(OC(C)=O)C12 (stereo unspecified)	x	-1.3	-2.2	7.2	-0.2	87.3	x	x	x	x
CN(C)C1(c2nnnn2-c2ccc(Cl)cc2)CCCCC1	-8.0	-0.3	0.3	-0.1	0.8	103.1	x	x	x	x
O=C1C=C(N2CC2)c2ccccc2C1=O	x	120.6*	-13.0	65.0*	6.2	91.8	88.4*	-10.0	x	x	DNMT1 interf DR=>99
CCCCN1C(=O)/C(=C/c2ccc(N(C)C)cc2)C(=O)N(Cc2ccco2)C1=O	25.9	80.0*	1.6	6.8	11.6	156.2	1.3	-0.6	x	x
Cc1ccc2c(c1Cl)NC(C(=O)O)C1CC(Sc3ccccc3[N+](=O)[O-])C(Cl)C21 (stereo unspecified)	13.5	70.7*	x	30.5	x	40.5*	22.1	1.0	x	x
CN(C)[C@@H]1C(=O)C(C(N)=O)=C(O)[C@@]2(O)C(=O)C3=C(O)c4c(O)cccc4[C@@](C)(O)C3[C@H](O)C12 (stereo partly specified)	x	89.1*!	19.1*	58.7*!	62.2*	73.8	x	x	9.2	0.5
C#C[C@]1(O)CC[C@H]2[C@@H]3CCC4=CC(=O)CC[C@]4(C)[C@H]3CC[C@@]21C	-4.1	-0.5	2.3	23.2	1.4	106.2	x	x	x	x
CC1(C)C2([N+](=O)[O-])CNCC1([N+](=O)[O-])CNC2	-5.2	1.3	-0.8	0.1	1.6	97.8	x	x	x	x
COC(=O)C1=C(c2cccc(OC)c2OC)C[C@@H]2CC[C@H]1N2C(=O)NCCS(C)=O (stereo partly specified)	x	6.7	9.0	2.6	0.9	106.2	x	x	x	x
CCc1ccccc1NC(=O)N1C[C@H]2C[C@@H](C1)c1cccc(=O)n1C2	17.7	-1.2	-2.8	-1.7	-2.5	103.9	x	x	x	x
COc1cccc2c1C(=O)c1c(O)c3c(c(O)c1C2=O)CC(O)(C(C)=NO)CC3OC1CC(N)C(O)C(C)O1 (stereo unspecified)	x	-174.9	109.1*	-75.8	95.1*	93.4	x	x	99.6*	108.9*
N/C(=N\N=C/c1ccc(-c2ccc(O)c(C(=O)O)c2)o1)N[N+](=O)[O-]	20.4	87.6*	48.1*	26.8	81.6*	95.9	96.4*	-3.7	54.8*	18.4*	DNMT1 interf DR=>99
CCCCn1c(NC(=O)c2ccc(Br)o2)c(C(=O)OCC)c2nc3ccccc3nc21	15.4	70.3*	-3.9	44.9*	4.4	80.8	-0.6	-4.5	x	x
CCC1C(c2ccccc2)NC(c2ccccc2)CC1(O)c1ccc(F)cc1 (stereo unspecified)	-44.0	-5.4	-0.8	2.8	7.9	x	x	x	x	x
Cc1ccc(N2C(=O)NC(=O)/C(=C/c3ccoc3)C2=O)cc1	34.8	93.2*	33.2*	102.0*	63.2*	x	63.9*	-4.6	85.8*	53.7*	DNMT1 interf DR=>99
CN1CN(c2ccccc2)C2(CCN(CCCSc3ccccc3NC(=O)/C=C/c3ccccc3)CC2)C1=O	x	-14.5	-2.6	-12.8	1.9	108.5	x	x	x	x
CC[N+](C)(CC)CCCCOc1ccc2c(c1)C(=O)c1cc(OCCCC[N+](C)(CC)CC)ccc1-2	-8.9	53.6*	17.0*	-47.7	41.5*	102.2	39.1*	-6.8	49.2*	30.6*	DNMT1 interf DR=>99
CN1C(=O)N(C)C(=O)C2(Cc3cc([N+](=O)[O-])ccc3N3CCN(C(=O)c4ccccc4)CC32)C1=O (stereo unspecified)	-3.6	-0.1	-5.2	-20.7	-1.0	95.6	x	x	x	x
COc1ccc(C(CNC(=O)c2ccc3c(c2)CCC3)N(C)C)cc1 (stereo unspecified)	-1.7	-0.5	2.8	1.9	0.1	97.8	x	x	x	x
C=C(C)CN1CC[C@]23c4c5ccc(O)c4O[C@H]2c2[nH]c4ccccc4c2C[C@@]3(O)C1C5	-26.7	x	x	x	x	x	x	x	x	x
Cn1c(O)c(C=Nc2ccccc2Sc2ccccc2)c(=O)n(C)c1=O	7.7	-2.0	1.3	-0.6	-0.2	100.3	x	x	x	x

Compound activity from PubChem.
